Results on 10 compounds are retold here after ChEMBL document CHEMBL4043073, “Boronic Acid Modifications Enhance the Anti-Influenza A Virus Activities of Novel Quindoline Derivatives” (J Med Chem, 2017).

Active and inactive are the calls of the source. The calls are words filed in the database; no cut-off is given here. A value given as a limit tells only on which side of the number the result lay.

Series [1] is described as follows: Selectivity index, ratio of CC50 for MDCK cells to IC50 for Influenza A virus (A/Puerto Rico/8/34(H1N1)) infected in MDCK cells assessed as reduction in virus-induced cytopathic effect. The class given is toxicity, cell-based. The note with it: dog, read-out: Ratio CC50/IC50. Background: Cytopathic effects are the visible damage that an infection or toxin causes in cultured cells.

Series [2] deals with Influenza A virus. Kind of series: Antiviral activity against Influenza A virus (A/Puerto Rico/8/34(H1N1)) infected in MDCK cells assessed as virus yeild reduction preincubated with virus at 37 degreeC for 1 hr followed by viral infection for 1 hr measured after 3 days by crystal violet staining based plaque assay. The format is functional, cell-based. The note with it: A/Puerto Rico/8/1934(H1N1). In a few lines: (§1)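 Plaque reduction: about 50–100 PFU/well of PR8, Cal09 or Minnesota preincubated with compound (0–10 μM) 1 h at 37 °C. Mixture then adsorbed to MDCK monolayers 1 h at 4 °C. Overlay was DMEM with 1.5% agarose, DEAE-dextran and 1 μg/mL TPCK-trypsin for 3 days at 37 °C. Glutaraldehyde fix, crystal violet stain, plaque count; IC50 derived; n = 4.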

The subject of series [3] is NCI-H1299. The series can be described thus: Cytotoxicity against human H1299 cells at 20 uM after 48 hrs by resazurin based fluorescence method. The class given is cell-based. The following applies: nci-h1299, 48 h. In a few lines: (§2)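 Confluent MDCK, A549 or H1299 cells exposed in triplicate to compound for 48 h at 37 °C (A549/H1299 at 20 μM). Resazurin added to 0.2 mg/mL final for 16 h. Fluorescence read at ex 544 / em 595 nm; viability as % of untreated.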
Background: Resazurin is reduced to fluorescent resorufin, in cell work by metabolically active cells.

Series [4] deals with Influenza A virus (A/California/04/2009(H1N1)). The series can be described thus: Antiviral activity against Influenza A virus (A/California/04/2009(H1N1)) infected in MDCK cells assessed as virus yeild reduction preincubated with virus at 37 degC for 1 hr followed by viral infection for 1 hr measured after 3 days by crystal violet staining based plaque assay. The format is functional, cell-based. The gist of the method:
as §1

Series [5] deals with Influenza A virus. Kind of series: Antiviral activity against Influenza A virus (A/Puerto Rico/8/34(H1N1)) infected in MDCK cells assessed as reduction in viral HA titer by measuring reduction in chicken RBC […] after 24 hrs by hemagglutination test. The class given is functional, cell-based. The following applies: A/Puerto Rico/8/1934(H1N1). In a few lines:
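MDCK cells infected at MOI 3.0 (single-cycle) with PR8, Cal09 or swine H3N2 Minnesota, then treated with compound for 24 h. Supernatant HA titers were read by 2-fold serial dilution with an equal volume of 1% chicken RBCs, 60 min at 4 °C. Expressed as percent of untreated-cell HA titer; IC50 derived; n = 4.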

Series [6] relates to A549. The series can be described thus: Cytotoxicity against human A549 cells at 20 uM after 48 hrs by resazurin based fluorescence method. The class given is cell-based. The note with it: a549, 48 h. In a few lines:
as §2

For series [7], the system named is Influenza A virus. Kind of series: Antiviral activity against Influenza A virus (A/Puerto Rico/8/34(H1N1)) infected in A549 cells assessed as reduction in localization of viral NP protein in nucleus at 10 uM preincubated with virus at 37 degC for 1 hr followed by viral adsorption at 4 degC for 1 hr and subsequent infection in A549 cells measured at 2 to 4 hrs post infection by FITC-staining based immunofluorescence microscopic method. The class given is functional, cell-based. The following applies: A/Puerto Rico/8/1934(H1N1). The gist of the method: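 PR8 (MOI 1.0) pretreated with 10 μM compound 1 h at 37 °C, adsorbed 1 h at 4 °C, then A549 cells were kept in infecting medium with 10 μM compound. Fixed with 4% paraformaldehyde at 2 or 4 h p.i., permeabilised with Triton X-100 and blocked. Anti-NP plus FITC secondary, confocal imaging; nuclear NP intensity per unit area quantified (n = 30 images).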

In series [8] the test system is Influenza A virus. The series can be described thus: Antiviral activity against Influenza A virus (A/swine/Minnesota/02719/2009(H3N2)) infected in MDCK cells assessed as virus yeild reduction preincubated with virus at 37 degC for 1 hr followed by viral infection for 1 hr measured after 3 days by crystal violet staining based plaque assay. The format is functional, cell-based. The gist of the method: as §1

In series [9] the test system is Influenza A virus. The series can be described thus: Antiviral activity against Influenza A virus (A/Puerto Rico/8/34(H1N1)) infected in Kunming mouse assessed as intact columnar epithelium in bronchiole without inflammatory cell infiltration at 10 mg/kg/day, po qd for 4 days by hematoxylin and eosin staining based assay. The format is functional, organism-based. The note with it: A/Puerto Rico/8/1934(H1N1).

Series [10] has as its system Influenza A virus (A/Puerto Rico/8/1934(H1N1)). The series can be described thus: Inhibition of Influenza A virus (A/Puerto Rico/8/34(H1N1)) neuraminidase using MUNANA as substrate preincubated for 30 mins followed by substrate addition measured after 30 mins by fluorescence assay relative to control. In a few lines: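 Inactivated PR8 virus supernatant mixed with compound (10 μM) in 33 mM MES […], 4 mM CaCl2 for 30 min at 37 °C. MUNANA (20 μM) was added for 30 min at 37 °C and the reaction stopped with glycine/ethanol pH 10.7. Fluorescence read at ex 360 / em 440 nm; zanamivir 10 μM as reference; n = 3.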

The nature of series [11]: Selectivity index, ratio of CC50 for MDCK cells to IC50 for Influenza A virus (A/Puerto Rico/8/34(H1N1)) infected in MDCK cells by plaque assay. The note with it: dog, read-out: Ratio CC50/IC50. The format is toxicity, cell-based.
The subject of series [12] is Influenza A virus. The series can be described thus: Antiviral activity against Influenza A virus (A/Puerto Rico/8/34(H1N1)) infected in MDCK cells assessed as reduction in virus titer at 10 uM preincubated with virus for 1 hr followed by viral infection measured after 24 hrs by crystal violet staining based plaque assay. The format is functional, cell-based. The following applies: A/Puerto Rico/8/1934(H1N1). In a few lines: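 PR8 (MOI 1.0) preincubated with compound (2.5–10 μM) 1 h at 37 °C, then used to infect MDCK cells. After adsorption, medium with the same compound concentration was added. At 24 h p.i. supernatant virus titer was measured by plaque assay; n = 3.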

The nature of series [13]: Drug uptake in human A549 cell nucleus at 20 uM after 4 hrs by DAPI staining based confocal microscopic analysis. The class given is ADME. The note with it: a549, 4 h. In a few lines: (§3)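 A549 cells incubated with 20 μM compound 4 h at 37 °C, then fixed and DAPI-stained. Compound intrinsic fluorescence located by confocal microscopy.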
Series [14] can be described thus: Drug uptake in human A549 cells at 20 uM after 4 hrs by DAPI staining based confocal microscopic analysis. The class given is ADME, cell-based. The following applies: a549, 4 h. In a few lines:
as §3

In series [15] the test system is Influenza A virus. Kind of series: Antiviral activity against Influenza A virus (A/Puerto Rico/8/34(H1N1)) infected in Kunming mouse assessed as pulmonary viral titer reduction at 10 mg/kg/day, po qd for 4 days measured on day 4 post last dose by crystal violet staining based plaque assay. The format is functional, organism-based. The note with it: A/Puerto Rico/8/1934(H1N1). In a few lines:
(§4)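 Female 4-week-old Kunming mice infected intranasally with PR8 (4 HAU/mouse). Oral gavage once daily began 2 h post-inoculation; placebo control. Mice euthanised on day 4; lungs homogenised in PBS and titrated by plaque assay on cell monolayers (agarose overlay, 3 days, crystal violet).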

Series [16] can be described thus: Cytotoxicity against MDCK cells after 48 hrs by resazurin based fluorescence method. The note with it: dog. The class given is cell-based, Canis lupus familiaris. The gist of the method: as §2
Series [17] relates to Influenza A virus. The series can be described thus: Antiviral activity against Influenza A virus (A/Puerto Rico/8/34(H1N1)) infected in MDCK cells assessed as reduction in virus-induced cytopathic effect after 48 hrs by crystal violet staining based assay. The class given is functional, cell-based. The note with it: A/Puerto Rico/8/1934(H1N1). The gist of the method:
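MDCK cells infected with PR8 at MOI 0.1; compounds added in triplicate after inoculum removal. After 48 h cells were fixed with 4% formaldehyde and stained with 0.1% crystal violet. Dye was methanol-solubilised and read at 570 nm; IC50 was the concentration halving CPE.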

The subject of series [18] is Influenza A virus. Kind of series: Antiviral activity against Influenza A virus (A/Puerto Rico/8/34(H1N1)) infected in Kunming mouse assessed as intact columnar epithelium in bronchiole without inflammatory cell infiltration at 20 mg/kg/day, po qd for 4 days by hematoxylin and eosin staining based assay. The format is functional, organism-based. The following applies: A/Puerto Rico/8/1934(H1N1).

Series [19] concerns Influenza A virus. The series can be described thus: Antiviral activity against Influenza A virus (A/Puerto Rico/8/34(H1N1)) infected in Kunming mouse assessed as viral titer reduction in lungs at 20 mg/kg/day, po qd for 4 days measured on day 4 post last dose by crystal violet staining based plaque assay. The note with it: A/Puerto Rico/8/1934(H1N1). The format is functional, organism-based. In a few lines: as §4

Series [20] relates to Influenza A virus. Kind of series: Antiviral activity against Influenza A virus (A/Puerto Rico/8/34(H1N1)) infected in Kunming mouse assessed as survival rate at 20 mg/kg/day, po qd for 7 days measured on day 14 post infection (reference value: 30%). The class given is functional. The following applies: A/Puerto Rico/8/1934(H1N1).
A short description of series [21]: Drug uptake in human A549 cell cytoplasm at 20 uM after 4 hrs by DAPI staining based confocal microscopic analysis. The note with it: a549, 4 h. The class given is ADME. In a few lines:
as §3

Series [22] is described as follows: Drug uptake in human A549 cell membranes at 20 uM after 4 hrs by DAPI staining based confocal microscopic analysis. The format is ADME. The following applies: a549, 4 h. The gist of the method: as §3

In general, inhibition refers to the percentage by which the read-out fell short of the control. A word on the IC50: it is the concentration at which inhibition is half-maximal. As a reminder, the CC50 is the concentration giving 50% cytotoxicity. Consider `Nc1ccccc1Nc1c2ccccc2nc2c1[nH]c1ccccc12`, for which the selectivity ratio in series [1] turned out to be 0.8; in series [11], 1.5. The outcome in series [2], in [4], in series [5], in series [7], in series [8] and in series [9] was Active. In addition, the Activity result in series [3] and in [6] was “Non-Toxic” in each case. Moreover, the inhibition entry in [10] was “inactive”. The IC50 in series [12] was determined as 25.5 µM; in series [17] it was 47.4 µM. For the same compound, the Drug uptake entry in series [13] and in [14] was “Active” in each case. Besides, the outcome in series [15] was inactive. For the same compound, in series [16], half-maximal cytotoxicity (CC50 at 48 h) was put at 37.9 µM.
For `O=C(Nc1ccc(Nc2c3ccccc3nc3c2[nH]c2ccccc23)cc1)c1ccc(B(O)O)cc1`, the Activity entry in series [3] and in [6] was “Non-Toxic” in each case.
For the compound `Nc1ccc(Nc2c3ccccc3nc3c2[nH]c2ccccc23)cc1`, the Activity entry in series [3] and in series [6] was “Non-Toxic” in each case.
For `O=C(Nc1cccc(Nc2c3ccccc3nc3c2[nH]c2ccccc23)c1)c1cccc(B(O)O)c1`, the Activity result in [3] and in series [6] was “Non-Toxic” throughout.
`CCOC(=O)C1=C[C@@H](OC(CC)CC)[C@H](NC(C)=O)[C@@H](N)C1` [OSELTAMIVIR]: in series [1], the selectivity ratio stood at 36.2. Further, the result in series [18], in series [5], in series [19] and in series [12] was Active. Also, the survival at 20 mg/kg/day in series [20] was found to be 80%.
In the case of `CC(=O)N[C@H]1[C@H]([C@H](O)[C@H](O)CO)OC(C(=O)O)=C[C@@H]1NC(=N)N`, in series [10], the inhibition is > 85%.
As for `Nc1cccc(Nc2c3ccccc3nc3c2[nH]c2ccccc23)c1`, the Activity result in series [3] and in series [6] was “Non-Toxic” in each case.
As to `O=C(Nc1ccccc1Nc1c2ccccc2nc2c1[nH]c1ccccc12)c1ccc(B(O)O)cc1`, the outcome in [2], in [4], in series [5], in [7], in series [8] and in series [9] was Active. The outcome in [12] and in [15] was Active. For the same compound, the Activity entry in series [3] and in series [6] was “Non-Toxic” each time. Besides, the Drug uptake result in [21] was “Active”; in series [22] it was “Active”; in [13], “Not Active”; in series [14], “Active”. Also, the inhibition in series [10] was found to be 56%. The 50% cytotoxic concentration (CC50) at 48 h in series [16] is 78.6 µM.
Turning to `O=C(Nc1ccc(Nc2c3ccccc3nc3c2[nH]c2ccccc23)cc1)c1cccc(B(O)O)c1`, the Activity entry in [3] and in series [6] was “Non-Toxic” throughout.
Consider `O=C(Nc1cccc(Nc2c3ccccc3nc3c2[nH]c2ccccc23)c1)c1ccc(B(O)O)cc1`, for which the Activity entry in series [3] and in [6] was “Non-Toxic” in each case.
